The text below walks through data of ChEMBL document CHEMBL3758086, “Inhibitory effect of phenothiazine- and phenoxazine-derived chloroacetamides on Leishmania major growth and Trypanosoma brucei trypanothione reductase” (Eur J Med Chem, 2016).

One assay relates to Leishmania major. Description: Antileishmanial activity against promastigote stage of Leishmania major assessed as inhibition of parasite proliferation after 48 hrs by Alamar Blue assay. Type of assay: functional, organism-based. Background: Alamar Blue is a resazurin reagent that responds to reducing activity.
The target in assay [1] is Trypanothione reductase (Trypanosoma brucei brucei) (UniProt P39051). Nature of the assay: Reversible inhibition of recombinant Trypanosoma brucei trypanothione reductase.
For assay [2] the target is unchanged. Nature of the assay: Inhibition of recombinant Trypanosoma brucei trypanothione reductase at 25 uM in presence of NADPH, trypanothione disulphide. The essentials: (§1)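 T. brucei TR (1 µM) preincubated at 25 °C in 200 µL TR assay buffer with 400 µM NADPH and compound (25, 50 or 100 µM) or DMSO (5%). At 10, 30, 60, 120 and 180 min, a 5 µL aliquot went into a 1 mL standard assay with 100 µM NADPH, started with 100 µM trypanothione disulfide. Absorbance decrease at 340 nm followed at 25 °C.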

For another assay, the system named is K562. Description: Cytotoxicity against human K562 cells assessed as cell growth inhibition after 48 hrs by Neubauer counting chamber analysis. The format is cell-based. The following applies: K562, 48 h.
Assay [3] deals with T1, Tryparedoxin peroxidase (Trypanosoma brucei) (UniProt Q9GU47).
T1 sequence (whole entry): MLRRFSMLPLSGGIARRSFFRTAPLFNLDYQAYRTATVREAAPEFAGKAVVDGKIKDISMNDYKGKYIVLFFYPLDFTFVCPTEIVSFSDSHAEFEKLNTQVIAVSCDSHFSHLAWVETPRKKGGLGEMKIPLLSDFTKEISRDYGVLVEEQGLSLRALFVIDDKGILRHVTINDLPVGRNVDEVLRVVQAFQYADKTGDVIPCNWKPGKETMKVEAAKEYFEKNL
Nature of the assay: Time dependent inhibition of Trypanosoma brucei tryparedoxin peroxidase preincubated for 10 mins in presence of NADPH, tryparedoxin, T(SH)2 followed by addition of hydrogen peroxide. A digest of the protocol: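 Peroxidase cascade mixture of NADPH, T. brucei TR, tryparedoxin, peroxidase, T(SH)2 and inhibitor incubated 10 min, then reaction started with H2O2.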

The target of assay [4] is Trypanothione reductase (Trypanosoma brucei brucei) (UniProt P39051). The following applies: 50 uM.
Assay [5] shares this target. Description: Inhibition of recombinant Trypanosoma brucei trypanothione reductase at 100 uM in presence of NADPH, trypanothione disulphide. A digest of the protocol: as §1

The source made the active and inactive calls. The rule behind the calls is not given here.

Sequence of Trypanothione reductase (Trypanosoma brucei brucei) (P39051 whole entry, looked up): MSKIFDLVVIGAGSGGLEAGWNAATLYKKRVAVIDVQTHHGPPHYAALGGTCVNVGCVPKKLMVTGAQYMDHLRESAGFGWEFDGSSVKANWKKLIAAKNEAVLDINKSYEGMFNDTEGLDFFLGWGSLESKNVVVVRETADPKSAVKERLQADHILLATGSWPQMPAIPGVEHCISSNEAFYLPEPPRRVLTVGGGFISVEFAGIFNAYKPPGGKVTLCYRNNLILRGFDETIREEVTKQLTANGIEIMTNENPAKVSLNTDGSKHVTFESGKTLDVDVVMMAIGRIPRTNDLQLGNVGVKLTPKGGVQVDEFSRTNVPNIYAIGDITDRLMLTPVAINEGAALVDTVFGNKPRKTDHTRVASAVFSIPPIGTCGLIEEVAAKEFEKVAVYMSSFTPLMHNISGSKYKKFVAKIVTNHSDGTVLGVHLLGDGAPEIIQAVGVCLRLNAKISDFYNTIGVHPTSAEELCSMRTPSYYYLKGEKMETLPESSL

Regarding `ClCCN1c2ccccc2Oc2ccc(Cl)cc21`, the IC50 – broadly, the concentration at which inhibition is half-maximal – in the assay on Leishmania major was above 100 µM. The inhibition entry in assay [1] is “inactive”.

As to `O=C(CCl)Nc1cc(Cl)ccc1Oc1ccccc1`, the IC50 in the assay with Leishmania major turned out to be 42.6 µM. In addition, in assay [1], the inhibition entry was “inactive”.

On to `Clc1ccc2c(c1)Nc1ccccc1O2`, for which the IC50 in the assay with Leishmania major came to 69.2 µM. The inhibition result in assay [1] and in assay [2] was “inactive” throughout.

For `CCCCCCCCCCCCCCCCOP(=O)([O-])OCC[N+](C)(C)C` [MILTEFOSINE], the half-maximal inhibitory concentration (IC50) in the assay with Leishmania major was found to be 36 µM.

On to `O=C(CCCCl)N1c2ccccc2Oc2ccc(Cl)cc21`, for which the results for the IC50 in the assay on Leishmania major and in the assay with K562 were above 100 µM and above 90 µM, respectively. Also, the inhibition entry in assay [1] was “inactive”.

Consider `NC[C@@H]1O[C@H](O[C@H]2[C@@H](O)[C@H](O[C@@H]3[C@@H](O)[C@H](N)C[C@H](N)[C@H]3O[C@H]3O[C@H](CO)[C@@H](O)[C@H](O)[C@H]3N)O[C@@H]2CO)[C@H](N)[C@@H](O)[C@@H]1O` [PAROMOMYCIN], for which the IC50 in the assay on Leishmania major is above 100 µM.

As for `O=C(C(Cl)CCl)N1c2ccccc2Oc2ccccc21` (centres undefined), the IC50 with Leishmania major amounted to 9.6 µM. In addition, the inhibition result in assay [1] was “inactive”.

As for `O=C(CCl)N1c2ccccc2Sc2ccccc21`, the IC50 is 9.3 µM in the assay on Leishmania major and 5 µM in the assay with K562. The inhibition result in assay [1] was “inactive”. Moreover, the TDI result in assay [3] is “inactive”.

Turning to `O=C(CCl)N1c2ccccc2CCc2ccccc21`, the IC50 turned out to be 43.3 µM with Leishmania major and 4.8 µM with K562. The inhibition result in assay [1] is “inactive”.

On to `O=C(CCl)N1c2ccccc2COc2ccc(Cl)cc21`, for which the IC50 in the assay on Leishmania major is 7.2 µM; with K562, 3.3 µM. Further, the inhibition result in assay [1] was “inactive”. Besides, the TDI entry in assay [3] was “inactive”.

Take `O=C(CCl)N1c2ccccc2Sc2ccc(Cl)cc21`: the figures for the IC50 in the assay with Leishmania major and with K562 were 10.4 µM and 3.2 µM, respectively. The inhibition entry in assay [1] is “inactive”.

On to `O=C(C(Cl)Cl)N1c2ccccc2Oc2ccccc21`, for which the figures for the IC50 in the assay on Leishmania major and in the assay on K562 were 82 µM and above 30 µM, respectively. In assay [1], the inhibition entry was “inactive”.

Regarding `O=C(CCl)N1c2cc(Cl)ccc2Oc2ccc(Cl)cc21`, the values for the IC50 in the assay on Leishmania major and in the assay with K562 were 9.5 µM and 2.03 µM, respectively. Also, the inhibition result in assay [1] was “inactive”.

As to `O=C(CCCl)N1c2ccccc2Oc2ccc(Cl)cc21`, the IC50 with Leishmania major came out at 15.7 µM; in the assay on K562 it was 10.2 µM. The inhibition entry in assay [1] is “inactive”.

Take `O=C(CCl)N1c2ccccc2Oc2ccc(Cl)cc21`: the IC50 is 7.6 µM with Leishmania major and 3 µM in the assay on K562. The inhibition entry in assay [1] and in assay [4] was “inactive” each time.

Take `O=C(CCl)N1c2ccccc2Oc2ccc(C(F)(F)F)cc21`: in the assay with Leishmania major, the IC50 worked out at 9.6 µM. Moreover, the inhibition entry in assay [1] was “inactive”.

Take `CC(=O)N1c2ccccc2Oc2ccc(Cl)cc21`: the values for the IC50 with Leishmania major and in the assay with K562 were above 100 µM and above 30 µM, respectively. Besides, the inhibition result in assay [1] and in assay [5] was “inactive” throughout.

On to `C[C@@H]1[C@H](O)[C@@H](C)/C=C/C=C/C=C/C=C/C=C/C=C/C=C/[C@H](O[C@@H]2O[C@H](C)[C@@H](O)[C@H](N)[C@@H]2O)C[C@@H]2O[C@](O)(C[C@@H](O)C[C@@H](O)[C@H](O)CC[C@@H](O)C[C@@H](O)CC(=O)O[C@H]1C)C[C@H](O)[C@H]2C(=O)O` [AMPHOTERICIN B], for which the IC50 in the assay on Leishmania major was 0.33 µM.

As to `CC(Cl)C(=O)N1c2ccccc2Oc2ccccc21` (centres undefined), the results for the IC50 in the assay with Leishmania major and with K562 were above 100 µM and above 30 µM, respectively. Further, the inhibition result in assay [1] was “inactive”.

As for `O=C(CBr)N1c2ccccc2Oc2ccc(Cl)cc21`, the IC50 was above 100 µM in the assay with Leishmania major and 6.15 µM in the assay with K562. For the same molecule, in assay [1], the inhibition entry was “inactive”.

As for `O=C(CCl)N1c2ccccc2C=Cc2ccccc21`, the IC50 was found to be 48.1 µM with Leishmania major and 6.2 µM with K562. Further, the inhibition result in assay [1] is “inactive”.

Regarding `N#CCC(=O)N1c2ccccc2Oc2ccccc21`, the IC50 in the assay with Leishmania major is above 100 µM; with K562, 23 µM. In assay [1], the inhibition result is “inactive”.

On to `O=C(CCl)N(c1ccccc1)c1cccc(Cl)c1`, for which the IC50 with Leishmania major is 40.3 µM. Besides, the inhibition entry in assay [1] is “inactive”.

For `O=C(CCCl)N1c2ccccc2Oc2ccccc21`, the values for the IC50 in the assay with Leishmania major and in the assay with K562 were 39.1 µM and 15.2 µM, respectively. In addition, the inhibition entry in assay [1] is “inactive”.

With `N=C(N)c1ccc(OCCCCCOc2ccc(C(=N)N)cc2)cc1`, the IC50 in the assay on Leishmania major is 84 µM.

Turning to `O=C(CCl)n1c2ccccc2c2ccccc21`, the IC50 is above 100 µM with Leishmania major and 6.44 µM in the assay with K562. Also, the inhibition result in assay [1] was “inactive”.
